RGS4 pot: RGS4 potentiation or activation; AID 463111; HEK293 M3R/inducible RGS4, carbachol calcium flux Fluo4; stronger effect = lower value; 310,000 compounds, 0.92% hits; B-score at 10 µM;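 active = B-score of the integrated calcium signal more than 4 SD below the library mean, with starting fluorescence not abnormally high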;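 also: negative B-score means reduced calcium response which marks RGS4 activation or potentiation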
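System: HEK293 FlpIn-TREx cells, stable M3R, doxycycline-inducible RGS4. Timing: overnight RGS4 induction, 30 min dye load 37 °C, 20 min compound RT. Also added: carbachol, ECmax concentration. Measured by: Fluo4 fluorescence kinetic imaging of calcium. Evaluation: integrated calcium ratio converted to B score.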
MrgX1 PAM: human MrgX1 positive allosteric modulation, primary screen | Q96LB2 | MrgX1-HEK293, Fluo-4 calcium flux, FDSS; stronger effect = higher value | B-score at 10 µM | 310,000 compounds, 0.63% hits;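 active = plate-corrected calcium response at least 3 library SD above typical, normal starting fluorescence, not activating the receptor alone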;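 also: compound read alongside a low EC10 to EC30 dose of BAM8-22 agonist; peak minus trough fluorescence over baseline measured at the second addition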
Target sequence (Q96LB2 whole entry, looked up): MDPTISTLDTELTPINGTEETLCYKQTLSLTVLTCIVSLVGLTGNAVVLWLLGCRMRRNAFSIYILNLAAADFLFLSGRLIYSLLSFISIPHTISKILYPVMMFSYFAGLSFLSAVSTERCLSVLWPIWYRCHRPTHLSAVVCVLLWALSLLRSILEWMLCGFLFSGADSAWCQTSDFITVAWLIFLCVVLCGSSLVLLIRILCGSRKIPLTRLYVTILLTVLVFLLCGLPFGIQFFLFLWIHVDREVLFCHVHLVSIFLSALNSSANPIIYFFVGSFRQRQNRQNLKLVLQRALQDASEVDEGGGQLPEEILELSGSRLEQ
MrgX1 agonist: agonists of human MrgX1 receptor. Q96LB2. MrgX1-HEK293 cells, Fluo-4 calcium fluorescence, agonist mode; stronger effect = higher value. B-score at 10 µM. 310,000 compounds, 0.44% hits. AID 588627;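 active = calcium response B-score plate-corrected fluorescence ratio at least 3 library SD, with starting fluorescence B-score inside 5 SD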
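Assay system: stable human MrgX1 HEK293 cell line. Quantity: 15,000 cells per well. Schedule: cells plated overnight, dye loaded 0.5 h 37 °C, 0.5 h room temperature. Detection: Fluo-4 NW calcium-flux fluorescence, kinetic read. Read-out basis: peak-minus-minimum fluorescence over baseline, converted to B scores. Control set: positive and negative control wells on each plate.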
MrgX1 antagonist: blocks BAM8-22 activation of human MrgX1 receptor. 310,000 compounds, 1.3% hits. B-score at 10 µM. MRGX1-HEK293 calcium flux, Fluo-4, BAM8-22 antagonism; stronger effect = lower value. AID 588676. Q96LB2;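 active = calcium-response B-score plate-corrected more than 3 library SD below zero, starting fluorescence within 5 deviations, no agonist response on first addition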;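 also: peak minus trough fluorescence over baseline after final BAM8-22 challenge near maximal dose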
RGS4 block: inhibitors of human RGS4 | HEK293 M3R/RGS4 inducible, Fluo-4 calcium flux; stronger effect = higher value; triggered by carbachol at its EC20 | B-score at 10 µM | 310,000 compounds, 0.45% hits | AID 463165;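 active = B-score, a plate-corrected calcium signal, over three deviations above library mean, with baseline fluorescence within five deviations of library mean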;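 also: RGS4 expression induced by doxycycline in cells with stable M3 receptor; B-score is computed from the integrated fluorescence ratio over baseline after carbachol; higher B-score means a larger calcium signal and so more RGS4 inhibition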
Target sequence (P49798 whole entry, looked up): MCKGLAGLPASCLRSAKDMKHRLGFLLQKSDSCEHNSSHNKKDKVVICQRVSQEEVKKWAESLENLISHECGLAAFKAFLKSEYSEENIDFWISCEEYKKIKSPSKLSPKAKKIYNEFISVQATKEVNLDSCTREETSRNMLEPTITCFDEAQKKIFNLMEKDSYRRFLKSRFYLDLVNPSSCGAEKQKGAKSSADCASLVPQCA
Each line names hits and unclear results; the compound was inactive in the other large screens. Shown are actives, neighbours in structure and some others; about 3.5% of the full set was active somewhere.

CCOc1ccc(NC(=O)C2CCCN(S(C)(=O)=O)C2)cc1 (stereo unspecified)	none
CCCCC(=O)N/N=C(\C)c1cccc(NC(=O)C2CC2)c1	MrgX1 antagonist -5.6
COC(=O)c1ccc2c(c1)C(C)(C)C(/C=C/c1ccccc1O)=[N+]2C	RGS4 pot -7.2
CCn1c(=O)c([N+](=O)[O-])c(NCC(O)c2ccccc2)c2ccccc21 (stereo unspecified)	none
COCCNC(=S)NNc1ccccc1[N+](=O)[O-]	MrgX1 antagonist -5.1
Cc1nc2ccccc2cc1OCc1ccc(Cl)cc1	none
N=C1/C(=C/c2ccc(-c3cccc(C(=O)O)c3)o2)C(=O)N=C2SC=C(c3ccccc3)N12	RGS4 pot -8.4, MrgX1 antagonist -7.6
C=CCn1c(SCC(=O)NCC2CCCO2)nc2scc(-c3ccccc3)c2c1=O (stereo unspecified)	MrgX1 antagonist -5.2
COc1ccc(/C=N/Nc2cc(C)nc3c(C)cccc23)cc1	MrgX1 antagonist -4.6
CCOc1ccc(Nc2nc(NCC3CCCO3)c3ccccc3n2)cc1 (stereo unspecified)	RGS4 pot -7.19, MrgX1 antagonist -5.86
Cc1ccc(C)c(NC(=O)C(Sc2nc3ccccc3c(=O)n2CC(C)C)c2ccccc2)c1 (stereo unspecified)	RGS4 pot -7.3
CCCCCC(O)(CCN1CCCCC1)c1ccc(OCC)cc1 (stereo unspecified)	RGS4 pot -8.8
O=C1CCC2S/C(=C/Nc3ccc(C(F)(F)F)cc3)C(=O)N12 (stereo unspecified)	MrgX1 antagonist -4.82
CC(C)OC(=O)Cn1cc(C#N)c2ccccc21	none
COC(=O)c1ccc(CNC(=O)COC(=O)CCN2C(=O)C3CC=CCC3C2=O)cc1 (stereo unspecified)	none
Cc1ccc(OCC(=O)Nc2cccc(-c3nnc(-c4ccccc4)o3)c2)c(C)c1	none
CCOC(=O)C1=C(O)c2ccccc2C(=O)/C1=C\c1ccc(CC)cc1	MrgX1 antagonist -5.96
O=C(CN1CCCCC1)Nc1ccccc1-c1ccccc1	RGS4 pot -10
Cc1c(S(=O)(=O)Nc2cccc3ccccc23)c(=O)n(C)c(=O)n1C	none
CCOc1ccc(-c2nc(CN3CCCCC3CCn3cccn3)c(C)o2)cc1 (stereo unspecified)	none
CN(CCC1CCOCC1)C(=O)CC1C(=O)NCCN1Cc1ccccc1F (stereo unspecified)	none
CC(Sc1nc2ccccc2s1)C(=O)N(C)Cc1ccccc1 (stereo unspecified)	none
C[C@@H]1[C@H](O)C[C@@]23COC(=O)C2=CCCC3[C@@]1(C)CCC1COC(=O)C1 (stereo partly specified)	none (no result: RGS4 pot, RGS4 block)
COc1cccc(C2=CC(c3ccc(N(C)C)cc3)n3ncnc3N2)c1 (stereo unspecified)	MrgX1 agonist 48.5
Cc1cccc(Cn2cccc2/C=C2/C(=N)N3C=CSC3=NC2=O)c1	none
Nc1c(C(=O)N/N=C/c2ccc(F)cc2)oc2nc(-c3ccccc3)cc(-c3ccco3)c12	MrgX1 antagonist -5.42
CC(=O)Nc1ccc(OCCOc2ccc(/C=C3\C(=N)N4N=C(C)SC4=NC3=O)cc2)cc1	MrgX1 PAM 9.5
Cc1occc1C(=O)NNC(=O)CN1C(=O)NC(C)(c2ccccc2)C1=O (stereo unspecified)	none
Cc1ccc(C)c(N(CC(=O)NCc2ccco2)C(=O)CNS(=O)(=O)c2ccc(F)cc2)c1	none
Cn1c(-c2nonc2N)nc2ccccc21	none
Cc1nn2c(-c3ccccn3)ccnc2c1Br	none
Cc1onc(-c2c(F)cccc2Cl)c1C(=O)NC(=S)Nc1c(C)n(C)n(-c2ccccc2)c1=O	RGS4 pot -9.9
O=C(O)c1ccc(N/N=C/c2cc3cc4c(cc3nc2Cl)OCCO4)cc1	none
O=C1CCC(C(=O)N2CCN(c3cnccn3)CC2)CN1CCc1cccc(F)c1 (stereo unspecified)	none
COc1ccc(-c2nn(-c3ccccc3)cc2/C=C/C(=O)O)cc1[N+](=O)[O-]	MrgX1 PAM 9.17
Cc1cc(C)c(C(=O)C(C)OC(=O)C2=COCCO2)cc1C (stereo unspecified)	MrgX1 PAM 7.6
CCCC(O)(CCN1CCOCC1)c1ccc(Cl)cc1 (stereo unspecified)	none
O=C(NC1CCCCC1)C(c1ccc(F)cc1)N(Cc1ccccc1)C(=O)CN1C(=O)c2ccccc2S1(=O)=O (stereo unspecified)	none
COc1ccc(NC(=O)CO/N=C2/CCCc3nonc32)c(OC)c1	MrgX1 antagonist -5.5
CCS(=O)(=O)c1ccc2oc(SCC(=O)NCc3ccccc3)nc2c1	RGS4 pot -7.2
COc1cc(Cl)c(CN2CCCC(CO)(Cc3ccccc3F)C2)cc1OC (stereo unspecified)	none
COc1ccc(CN2CCN(CCCCOc3ccc(Cl)cc3)CC2)c(OC)c1OC	none
O=C1/C(=C\c2cccc([N+](=O)[O-])c2O)SC(=S)N1Cc1ccccc1	MrgX1 antagonist -8
Cc1cc(NC(=O)Cn2cc([N+](=O)[O-])cn2)no1	none
COC(=O)c1ccc(-c2nc3ccccc3[nH]2)cc1	none
CCCCn1c(SCc2cccc([N+](=O)[O-])c2)nc2ccsc2c1=O	RGS4 pot -8.05
CCN=C1S/C(=C\c2cc(Cl)c(OC)c(OC)c2)C(=O)N1CC	none
CCCc1cc(=O)oc2cc(C)cc(O)c12	MrgX1 agonist 35
CCN(CC)S(=O)(=O)c1ccc(Cl)c(C(=O)Oc2cccc(-c3cnc4ccccc4n3)c2)c1	RGS4 pot -7.1
Cc1ccc2nc(C(O)C(O)c3nc4ccc(C)cc4[nH]3)[nH]c2c1 (stereo unspecified)	none
CCC1=NN2C(=N)/C(=C\c3ccc(OCCOc4ccc(NC(C)=O)cc4)cc3)C(=O)N=C2S1	MrgX1 PAM 11.2
CC(=O)CCc1ccc(OCCCCN2CCC(Cc3ccccc3)CC2)cc1	RGS4 pot -7.2
Cc1cccc(-n2nc(C(=O)c3ccco3)cc(-c3nc4ccccc4[nH]3)c2=N)c1	RGS4 pot -8.1
O=C(Nc1cccc(Cl)c1)c1cc(N=Nc2ccc([N+](=O)[O-])cc2Cl)ccc1O	MrgX1 antagonist -4.6
CCOc1c(C=C(C#N)C#N)c2ccccc2n1CC	MrgX1 antagonist -5.39
O=C(c1ccccc1F)N1CCN(c2cccc(C(F)(F)F)c2)CC1	none
CCC1=NN2C(=N)/C(=C/c3c(C)nn(-c4ccccc4)c3Cl)C(=O)N=C2S1	MrgX1 agonist 30

Source: PubChem (Johns Hopkins Ion Channel Center)
